Screens from PubChem BioAssay.
Sampled rows, rich in hits. Any-hit rate of the full collection: about 3.3%.
rCAG binder – binds r(CAG) RNA repeats; inhibition, % at 3 µM; hit rate 1.3% among 370,000; AID 651821; r(CAG) RNA repeat, TO-PRO-1 dye displacement fluorescence;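 active means inhibition above the plate cutoff, the mean of all test compounds on that plate plus 3 SD, cut at about 35% in these data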;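 further: 0% = DMSO alone and 100% = 100 µM mitoxantrone as full dye displacement; higher means more dye released from RNA so lower well fluorescence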
mABHD4 FP – inhibitors of mouse ABHD4; inhibition, % at 8.92 µM; purified mABHD4, FP-Rh probe fluorescence polarization; hit rate 0.54% among 370,000;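 active means inhibition exceeding the mean over every tested compound plus 3 SD, cut at about 30% in these data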;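 further: 0% = plate median of compound wells and 100% = S159A mutant with DMSO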
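Assay system: wild-type mouse ABHD4 protein; compound: single nominal dose of 8.92 µM, 0.89% DMSO final; schedule: 45 min + 60 min at 25 °C; measured by: FP readout, ex 525 nm / em 598 nm; evaluation: % inhibition of FP-Rh probe binding versus controls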
HTRA1 inhibitor – HTRA1 (human) protease inhibition | recombinant HTRA1, FP-rhodamine activity-based probe, fluorescence polarization | inhibition, % at 5.96 µM | hit rate 0.5% among 340,000 | AID 504803; in the data active means inhibition above about 36%;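 further: 0% = enzyme with DMSO and 100% = wells lacking enzyme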
Target sequence (Q92743 whole entry, looked up): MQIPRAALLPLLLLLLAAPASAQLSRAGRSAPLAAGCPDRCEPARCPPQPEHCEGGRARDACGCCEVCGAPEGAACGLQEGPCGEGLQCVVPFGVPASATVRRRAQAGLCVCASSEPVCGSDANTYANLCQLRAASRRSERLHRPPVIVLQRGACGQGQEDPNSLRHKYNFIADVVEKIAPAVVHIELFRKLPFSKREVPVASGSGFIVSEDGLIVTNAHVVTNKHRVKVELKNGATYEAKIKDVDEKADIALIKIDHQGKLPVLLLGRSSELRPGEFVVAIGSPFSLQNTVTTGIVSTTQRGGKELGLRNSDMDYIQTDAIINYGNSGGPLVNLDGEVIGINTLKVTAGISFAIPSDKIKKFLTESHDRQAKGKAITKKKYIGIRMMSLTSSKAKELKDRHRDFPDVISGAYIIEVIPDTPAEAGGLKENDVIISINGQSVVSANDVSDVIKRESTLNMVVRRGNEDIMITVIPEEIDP
PRMT1 FP inh – PRMT1 (human) inhibition, primary screen. Q99873. recombinant PRMT1, activity-based probe fluorescence polarization. inhibition, % at 2.79 µM. hit rate 1.3% among 370,000. AID 652257;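 active means inhibition above about 21% made by adding two undisclosed values, limit read from the data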
SIAE inh – inhibitors of human sialic acid acetylesterase SIAE; Q9HAT2; SIAE FP-Rh probe binding, fluorescence polarization; inhibition, % at 9.66 µM; hit rate 0.69% among 370,000;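 active means inhibition above a cutoff: mean of compounds within the control limits plus 3 SD of those, cut at about 17% in these data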;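 further: 0% = plate median of compound wells and 100% = probe without SIAE protein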
HTRA1 conf – confirmation of human HTRA1 inhibitors; inhibition, % at 5.96 µM; AID 540248; hit rate 66% among 1,600; shares compounds with HTRA1 inhibitor; recombinant HTRA1, FP-rhodamine activity-based probe, fluorescence polarization;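 active means mean inhibition over three repeats above a set limit taken from the earlier primary screen, cut at about 37% in these data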;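 further: 0% = HTRA1 with DMSO and 100% = wells lacking HTRA1; inhibitors block probe binding so polarization drops and inhibition rises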
rCAG binder conf – r(CAG) RNA repeat binding, confirmation | shares compounds with rCAG binder | hit rate 70% among 4,300 | inhibition, % at 3 µM | TO-PRO-1 dye displacement fluorescence;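 active means inhibition above a per-plate cutoff, the mean inhibition of sample wells plus 3 SD, cut at about 35% in these data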;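 further: loss of TO-PRO-1 fluorescence as compound displaces dye from 1x1 AA loop RNA; 0% = DMSO only wells and 100% = 100 µM mitoxantrone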
DNA CAG counter – DNA CAG dye complex inhibition counter-screen; AID 652068; d(CAG) DNA oligo TO-PRO-1 dye displacement, fluorescence; shares compounds with rCAG binder; hit rate 94% among 4,300; inhibition, % at 3 µM;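 active means inhibition above its plate's cutoff, the mean test-well inhibition plus 3 SD, cut at about 4.8% in these data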;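 further: 0% = DNA dye mix with DMSO and 100% = 100 µM mitoxantrone; hits displace the dye from DNA and so lower well fluorescence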
PRMT1 inh conf – PRMT1 (human) inhibition, FP confirmation; hit rate 42% among 3,300; shares compounds with PRMT1 FP inh; recombinant His-PRMT1, activity-based probe fluorescence polarization; inhibition, % at 2.79 µM;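 active means mean inhibition across replicates above the hit cutoff derived for the earlier primary screen, cut at about 22% in these data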
mABHD4 conf – confirmation of mouse ABHD4 inhibitors; shares compounds with mABHD4 FP; purified mABHD4, FP-Rh probe fluorescence polarization; inhibition, % at 8.92 µM; hit rate 55% among 1,800; AID 720658;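 active means mean inhibition across replicates above the hit cutoff set in the primary screen, cut at about 30% in these data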;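 further: 0% = wild-type ABHD4 with DMSO and 100% = catalytically dead S159A mutant with DMSO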
SIAE inh conf – confirmation of human SIAE inhibitors. shares compounds with SIAE inh. SIAE FP-Rh activity-based probe, fluorescence polarization. inhibition, % at 9.66 µM. hit rate 13% among 2,300. AID 1117263;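 active means mean inhibition of the replicates above the hit cutoff set in the primary screen, cut at about 17% in these data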;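 further: 0% = SIAE with DMSO and probe and 100% = probe without SIAE; inhibitors lower polarization as more probe stays unbound to SIAE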
The depositor's hits bear a star; i = inactive; · = no result given.

SMILES	rCAG binder	mABHD4 FP	HTRA1 inhibitor	PRMT1 FP inh	SIAE inh	HTRA1 conf	SIAE inh conf	others
Oc1ccc(/C=N/N(c2ccccc2)c2ccccc2)c(O)c1O	43*	39*	68*	12	20*	79*	-30	rCAG binder conf=52*;DNA CAG counter=28*;mABHD4 conf=30*
Cc1ccc(C(=O)N/N=C/c2c(O)ccc3ccccc23)cn1	13	17	62*	-4	21*	49*	3
CC(=O)c1ccc(NC(=O)c2cccc(N3C(=O)c4ccccc4C3=O)c2)cc1	·	·	-3	·	·	·	·
CNc1ccc(Br)cc(C(=O)/C=C/c2ccc(Cl)cc2Cl)c1=O	34	33*	64*	22*	13	48*	·	mABHD4 conf=57*
CC(=O)NC(c1ccc(N(C)C)cc1)c1cc(Cl)c2cccnc2c1O (stereo unspecified)	7	30*	65*	-1	23*	82*	24*	mABHD4 conf=33*
O=[N+]([O-])c1ccccc1C1Nc2cccc3cccc(c23)N1	19	53*	51*	29*	6	20	·	mABHD4 conf=55*
CCCCc1ccc(NS(=O)(=O)c2cccc(C(=O)N3CCNC(=O)C3)c2)cc1	0	-1	2	-6	-6	·	·
Cc1cc2nc(=O)c(/C=C3\C=Nc4ccccc43)c(N)n2o1	9	-8	·	-4	-16	·	·
CN(C(=O)c1ccccn1)c1nnc(-c2cccnc2)s1	-3	-8	-1	0	7	·	·
CCOc1cccc(CNc2ccc(O)cc2)c1OCc1ccc(Cl)cc1	18	41*	49*	4	29*	19	8	mABHD4 conf=36*
CC(=O)NC(c1ccc(Cl)cc1)c1ccc2cccnc2c1O (stereo unspecified)	2	13	46*	0	17*	79*	10
CCCCNC(=O)C1(C(=O)c2ccc(OC)cc2)CC(C(=O)OCC)=NO1 (stereo unspecified)	1	5	·	-1	3	·	·
COc1ccc2c3c(cccc13)C(=O)CC2	i	87*	141*	145*	73*	3	3	PRMT1 inh conf=81*;mABHD4 conf=5
Cn1c(SCC(=O)c2ccccc2)nnc1-c1ccco1	2	3	1	0	3	·	·
COc1ccc2ccccc2c1C(O)c1nccn1C (stereo unspecified)	-278	40*	39*	85*	57*	25	43*	mABHD4 conf=88*
Cc1ccc(S(=O)(=O)n2ccc(-c3c(-c4ccccc4)noc3C)n2)cc1	-1	-10	·	-4	-2	·	·
COc1ccc2[nH]c3c4c(ccc3c2c1)C(=O)C=CC4=O	44*	56*	80*	20	1	53*	·	rCAG binder conf=19;DNA CAG counter=15*;mABHD4 conf=51*
CCCC(=O)NC(c1ccc(OC)c(OC)c1)c1cc(Cl)c2cccnc2c1O (stereo unspecified)	7	7	46*	-2	20*	66*	12
O=S1(=O)c2c(NCc3ccco3)cccc2Oc2ccccc2CN1Cc1cn(Cc2ccc(Cl)cc2)nn1	15	-10	·	6	-6	·	·
Cc1ccc(-c2ccccc2NC(=O)CS(=O)CC(=O)Nc2ccc(C)c(Cl)c2)o1 (stereo unspecified)	-1	36*	39*	52*	45*	22	10	mABHD4 conf=16
S=c1[nH]c2ccc3ccccc3c2[nH]1	4	-2	0	1	2	·	·
O=C1C=C(c2c(O)ccc3ccccc23)c2ccccc2C1=O	10	52*	46*	41*	8	48*	·	PRMT1 inh conf=40*;mABHD4 conf=55*
O=C(O)CCCNc1cc(N2CCN(C(=O)c3ccco3)CC2)c2noc3c2c1C(=O)c1ccccc1-3	27	66*	52*	19	62*	47*	33*	mABHD4 conf=43*
Cc1cccc(NC(=O)CNC(=O)[C@@H](Cc2ccccc2)NC(=O)[C@H]2O[C@@H](n3ccc(=O)[nH]c3=O)[C@H](O)[C@@H]2O)c1C	3	-3	·	-5	0	·	·
COc1ccc(/C=N\NC(=O)c2cc(O)c(O)c(O)c2)cc1CN1CCN(c2ccc(F)cc2)CC1	41*	29	83*	7	30*	78*	-7	rCAG binder conf=45*;DNA CAG counter=20*
SMILES	rCAG binder	mABHD4 FP	HTRA1 inhibitor	PRMT1 FP inh	SIAE inh	HTRA1 conf	SIAE inh conf	others
O=C(N/N=C/c1c(O)ccc2ccccc12)c1ccc(Br)o1	9	38*	48*	1	12	42*	·	mABHD4 conf=10
Cc1ccc(F)c([C@H]2C3C=CCC(c4ccccc4)C3C(=O)N2Cc2ccccc2)c1 (stereo partly specified)	3	-7	-51	0	-3	·	·
O=[N+]([O-])c1cc(Br)c(O)c(C=Nc2ccc(N3CCOCC3)cc2)c1	24	45*	40*	9	29*	1	-2	mABHD4 conf=7
CCCN1CCCCC(NC(=O)OC(C)(C)C)C1=O (stereo unspecified)	2	2	·	0	-6	·	·
O=C1C=CC(=O)c2c(O)c(CO)c(CO)c(O)c21	83*	62*	46*	50*	53*	57*	44*	rCAG binder conf=86*;DNA CAG counter=68*
Cc1ccc(S(=O)(=O)Oc2ccc(/C=C(/NC(=O)c3ccccc3)C(=O)NCC(=O)O)cc2)cc1	34	0	·	2	-1	·	·
O=C(N/N=C/c1ccc(O)c2ncccc12)c1cccc(Br)c1	15	9	67*	-4	29*	59*	13
Cc1ccc2c(c1)c1c3n2CC(=C2C(=O)OC(C)(C)OC2=O)NC3CCC1 (stereo unspecified)	47*	37*	51*	3	8	61*	·	rCAG binder conf=34;DNA CAG counter=18*;mABHD4 conf=30*
O=C(O)CCC(=O)Nc1ccc(S(=O)(=O)Nc2nccs2)cc1	5	-7	1	-6	-5	·	·
Cc1nn(-c2ccccc2)c(C)c1/C=N/NC(=O)c1cccs1	-3	-7	-4	-1	4	·	·
